For data set [1] the following is noted: up to 30 mg kg^−1 i.p., Sprague-Dawley rats; cited from earlier work.
Data set [2] relates to small-conductance Ca2+-activated KCa2 channels. The conditions noted are these: cited from earlier work.
The conditions of data set [3]: experimental mice; cited from earlier work.
The conditions of data set [4]: up to 30 mg kg^−1 i.p., mice; cited from earlier work.
For data set [5], the target named is KCa2.2 (Rattus norvegicus, UniProt P70604). The experiment in a line: QPatch-HTX patch-clamp, KCa2.2. The format is cell-based. The method, boiled down:
(§1)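 Automated whole-cell patch clamp on a QPatch-HTX. Test compound came from 10 mM DMSO stocks, diluted in fixed ratios into each channel's own extracellular solution, over 300 nM to 30 μM. Each current slope was the mean of five measurements at the end of each liquid period. Activation was normalised per cell to a saturating 30 μM activator applied before washout; otherwise currents were normalised to the last vehicle period. Hill fit used ≥3 cells.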
For orientation: Patch clamp records ionic current or voltage across a cell membrane.

The target in data set [6] is KCa2.3 (Homo sapiens, UniProt Q9UGI6). Put plainly: QPatch-HTX patch-clamp, KCa2.3. The format is cell-based. In short, it runs like this: as §1
Sequence of KCa2.3 (Q9UGI6 whole entry): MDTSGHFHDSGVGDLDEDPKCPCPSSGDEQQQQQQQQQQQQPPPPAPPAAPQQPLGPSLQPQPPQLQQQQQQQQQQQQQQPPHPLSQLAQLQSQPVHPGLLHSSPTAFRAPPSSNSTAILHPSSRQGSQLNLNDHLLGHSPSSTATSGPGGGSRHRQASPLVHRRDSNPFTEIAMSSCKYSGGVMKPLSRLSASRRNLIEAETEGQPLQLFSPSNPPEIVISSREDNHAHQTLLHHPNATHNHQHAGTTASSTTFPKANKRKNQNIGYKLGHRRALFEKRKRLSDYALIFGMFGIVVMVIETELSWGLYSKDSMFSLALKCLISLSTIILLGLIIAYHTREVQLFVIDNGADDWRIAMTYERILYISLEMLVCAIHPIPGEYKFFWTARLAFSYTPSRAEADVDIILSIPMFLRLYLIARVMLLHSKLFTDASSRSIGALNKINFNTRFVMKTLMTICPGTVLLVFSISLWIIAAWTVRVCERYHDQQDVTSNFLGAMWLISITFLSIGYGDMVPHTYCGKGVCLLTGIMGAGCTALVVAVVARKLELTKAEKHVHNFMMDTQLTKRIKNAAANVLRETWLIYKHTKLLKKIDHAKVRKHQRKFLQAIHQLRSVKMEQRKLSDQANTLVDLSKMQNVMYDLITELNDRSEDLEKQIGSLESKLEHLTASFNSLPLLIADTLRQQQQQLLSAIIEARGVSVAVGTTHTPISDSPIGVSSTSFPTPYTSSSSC
The target of data set [7] is KCa3.1 channel (Homo sapiens, UniProt O15554+P0DP23). Put plainly: QPatch-HTX patch-clamp, KCa3.1 activation. The format is cell-based. The method, boiled down: as §1
Sequence of KCa3.1 channel (O15554 whole entry, one chain of several): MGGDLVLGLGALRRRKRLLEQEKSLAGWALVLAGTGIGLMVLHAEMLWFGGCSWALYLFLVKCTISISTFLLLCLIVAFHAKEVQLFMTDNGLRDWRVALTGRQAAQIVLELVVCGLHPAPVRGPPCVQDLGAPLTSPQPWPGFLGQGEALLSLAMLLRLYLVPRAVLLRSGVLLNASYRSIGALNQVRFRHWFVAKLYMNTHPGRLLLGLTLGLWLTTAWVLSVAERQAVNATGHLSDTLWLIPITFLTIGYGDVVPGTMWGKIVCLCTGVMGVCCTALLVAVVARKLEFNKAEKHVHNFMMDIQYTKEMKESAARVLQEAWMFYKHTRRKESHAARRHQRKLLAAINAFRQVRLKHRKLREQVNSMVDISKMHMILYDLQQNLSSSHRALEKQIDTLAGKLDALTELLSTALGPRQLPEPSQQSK
Data set [8] in a line: Solubility in DMSO by UV-Vis spectrophotometry. The format is physicochemical. In short, it runs like this:
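Excess test compound (50 mg) was shaken in 500 μL DMSO at 1000 rpm for 24 h, then filtered through 0.22 μm and diluted 100-fold in DMSO. Concentration came from absorbance at the peak, read against a blank-corrected calibration curve at 345 nm. Standards were serial dilutions in DMSO from 0.5 to 0.007 mg mL−1.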

Data set [9] is described as follows: 14-day i.p. tolerability in mice. The format is in vivo, C57BL/6 mice. Particulars: 30 mg kg^−1 i.p. daily for 14 days, female C57BL/6. In short, it runs like this: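 Female C57BL/6 mice (6–7 weeks old, n = 6 per group) got test compound at 6 mg mL−1 in 3% DMSO + 97% peanut oil. The preparation was thawed, heated to ~60 °C and cooled before dosing. Dose was ~100 μL i.p. (30 mg kg−1) once daily for 14 days; vehicle-injected controls. Body weight was taken every 2–4 days. At day 14, serum AST was measured by colorimetric kit, and organs were paraffin-embedded and H&E-stained.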

Data set [10] can be described thus: Tissue biodistribution by LC-MS after 14-day dosing. The format is in vivo, C57BL/6 mice. The conditions noted are these: female, C57BL/6, mouse, ip, 30 mg kg^−1. In short, it runs like this: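 After 14 days of daily i.p. dosing (30 mg kg−1 in 3% DMSO/97% peanut oil), brain, kidney and liver were harvested at termination. Pre-weighed organs were homogenised in methanol:dichloromethane (1:1), held 30 min at 4 °C and spun 10 min at 14000 rpm, 4 °C. LC-MS used a C18 column at 40 °C and 0.3 mL min−1, with a water/acetonitrile (0.1% formic acid) gradient from 20% to 95% B over a 10 min run.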

Data set [11] is described as follows: Plasma pharmacokinetics after single i.p. dose. The class given is in vivo, BALB/c mice. Particulars: 30 mg kg^−1 i.p. The method, boiled down: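 Female BALB/c mice (7–9 weeks old, n = 4 per time point) received a single i.p. dose of 30 mg kg−1 in 3% DMSO + 97% peanut oil. Blood was taken at 0, 0.25, 0.5, 1, 2, 4, 8 and 24 h. Plasma (20 μL) was mixed with 60 μL methanol:dichloromethane (1:1), then test compound was quantified by LC-MS on a C18 column with a water/acetonitrile (0.1% formic acid) gradient.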

SMILES strings stand for the structures. pEC50: −log10 of the molar value. Several values for one entry are separate records, joined by “and”; a condition that tells them apart may be missing. Equal values may be shown once. Read-outs that look alike come from different tables or passages of the source.

Sequence of KCa2.2 (P70604 whole entry): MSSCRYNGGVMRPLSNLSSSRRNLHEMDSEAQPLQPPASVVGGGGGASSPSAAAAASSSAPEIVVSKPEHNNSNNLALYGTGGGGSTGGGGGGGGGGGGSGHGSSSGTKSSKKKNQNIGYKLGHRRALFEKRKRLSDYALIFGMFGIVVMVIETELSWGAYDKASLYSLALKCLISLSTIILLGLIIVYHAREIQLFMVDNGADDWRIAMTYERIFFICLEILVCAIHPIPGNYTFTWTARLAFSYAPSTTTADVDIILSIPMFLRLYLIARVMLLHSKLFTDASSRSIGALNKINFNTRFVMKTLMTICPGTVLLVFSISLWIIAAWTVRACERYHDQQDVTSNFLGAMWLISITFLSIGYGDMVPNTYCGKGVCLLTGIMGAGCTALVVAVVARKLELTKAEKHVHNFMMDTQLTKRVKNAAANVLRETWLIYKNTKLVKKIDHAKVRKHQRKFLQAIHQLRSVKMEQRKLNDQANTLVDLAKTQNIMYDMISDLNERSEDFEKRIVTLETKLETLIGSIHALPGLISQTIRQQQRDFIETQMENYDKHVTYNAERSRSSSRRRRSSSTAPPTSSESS

`Nc1nc2c(ccc3ccccc32)s1` [SKA-31, Naphtho[1,2-d]thiazol-2-ylamine]: the Tolerability entry in data set [1] and in data set [4] was “well-tolerated” each time. In data set [2], the “Selectivity for KCa3.1 over KCa2 channels” value is given as “lacked selectivity”. The “Effect on blood pressure” value in data set [3] is listed as “lowered blood pressure”.
As for `Nc1nc2c(cc(C(F)(F)F)c3ncccc32)s1` [NKV-104, 5-(trifluoromethyl)thiazolo[4,5-f]quinolin-2-amine], the figures for the pEC50 in data set [5], in data set [6] and in [7] were 4.92, 4.53 and 5.77, respectively.
For `Cc1cc2sc(N)nc2c2cccnc12` [SKA-346, 5-methyl-[1,3]thiazolo[4,5-f]quinolin-2-amine], the solubility at 24 h in [8] is 40600 µg/mL and 189000 µM. For the same molecule, in data set [9], the “Change in serum aspartate aminotransferase (AST) vs vehicle” value is recorded as “did not cause any significant change” and the “Mouse body weight loss vs vehicle” value is given as “no significant mouse body weight loss”. This molecule also had a concentration at 14 days in data set [10] (kidney) of 60.7 ng/g. In addition, the concentration at 14 days in [10] (liver) turned out to be 22.5 ng/g. For the same molecule, the “Cmax relative to EC50 for KCa3.1 activation” value in [11] (at 15 min) is given as “about 15 times”. In addition, in [11] (female BALB/c mice, plasma), the MRTlast is 4.82 h and the “circulating half-life (t1/2)” value was 2.84 h. Also, the Cmax in [11] (female, BALB/c, mouse, plasma, ip, 30 mg/kg, peak plasma concentration (Cmax), female BALB/c mice, at 15 min) was 6290 ng/mL and 29.2 µM. The molecule also showed a pEC50 in [7] of 5.72.

As usually defined, the pEC50 is −log10 of the EC50, conventionally taken in molar units. Higher therefore signals a low EC50. As a reminder, the solubility is the dissolved amount per volume that the medium holds. High values mean a readily soluble substance, low ones a poorly soluble substance. One may read the Cmax as the highest concentration seen after dosing.
